Here are results for 25 compounds from ChEMBL document CHEMBL1135128, “Structure-Activity studies for a novel series of tricyclic dihydropyrimidines as K(ATP) channel openers (KCOs)” (Bioorg Med Chem Lett, 2002).

SMILES strings stand for the structures. Bounds are passed on as bounds.

The first assay concerns the target Sulfonylurea receptors; K-ATP channels. Nature of the assay: Potassium channel opening activity determined in cultured guinea pig urinary bladder cells. The class given is functional, cell-based, Cavia porcellus. In short, it runs like this: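 Membrane potential change read as DiBAC dye fluorescence in a 96-well cell-based kinetic FLIPR assay. Fluorescence changes were compared with the response to the KCO P1075, and each compound's maximal response was expressed as % of the P1075 response.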
With `N#Cc1cccc(C2C3=C(CCCC3=O)NC3=C2C(=O)CCC3)c1`, the EC50 came out at 3800 nM.
`OC1=C2C(=Nc3c(-c4ccco4)cnn3C2c2ccc(Cl)c(Cl)c2)CCC1` (configuration not stated): the midpoint of the response, the EC50, lay at 12000 nM.
On the same count and under the same terms, with `OC1=C2C(=Nc3ccnn3C2c2ccc(F)c(C(F)(F)F)c2)CCC1` (configuration not stated) the figure was 290 nM; with `OC1=C2C(=Nc3ccnn3C2c2ccc(Cl)c(C(F)(F)F)c2)CCC1` (configuration not stated), 187 nM; with `OC1=C2C(=Nc3ccnn3C2c2cccc(Cl)c2)CCC1` (configuration not stated), 1100 nM.
Still for that read-out and setting: with `Cc1cccc(C2C3=C(O)CCCC3=Nc3ccnn32)c1` (configuration not stated) the figure was over 10000 nM.
Same read-out and setting: with `OC1=C2C(=Nc3ccnn3C2c2ccc(F)cc2)CCC1` (configuration not stated) the figure was 7800 nM; with `OC1=C2C(=Nc3nnnn3C2c2ccc(F)c(Br)c2)CCC1` (configuration not stated), over 10000 nM; with `OC1=C2C(=Nc3n[nH]cc3C2c2ccc(F)c(Br)c2)CCC1` (configuration not stated), over 10000 nM.
In turn, `OC1=C2C(=Nc3ncnn3C2c2ccc(F)c(Br)c2)CCC1` (configuration not stated) came in with an EC50 of over 10000 nM.
On the same count and under the same terms, with `OC1=C2C(=Nc3c(-c4cccc(F)c4)cnn3C2c2ccc(Cl)c(Cl)c2)CCC1` (configuration not stated) the figure was 3200 nM; with `OC1=C2C(=Nc3ccnn3C2c2ccc(Br)c(F)c2)CCC1` (configuration not stated), 30 nM.
On the same count and under the same terms, with `O=[N+]([O-])c1cc(C2C3=C(O)CCCC3=Nc3ccnn32)ccc1Cl` (configuration not stated) the figure was 310 nM.
As to `CC1(C)CC(=O)C2C(C1)Nc1ccnn1C2c1ccc(F)c(Br)c1` (configuration not stated), it took 9700 nM to reach a half-maximal effect (EC50).
Same read-out and setting: as for `CC(C)(C)c1cc2n(n1)C(c1ccc(F)c(Br)c1)C1=C(O)CCCC1=N2` (configuration not stated), the figure is 12000 nM; as for `O=C1CSCC2Nc3ccnn3C(c3ccc(F)c(Br)c3)C12` (configuration not stated), 40 nM.
On the same count and under the same terms, as for `OC1=C2C(=Nc3ccnn3C2c2ccc(F)c(Br)c2)CCC1` (configuration not stated), the figure is 30 nM; as for `CC1(C)CCC2Nc3ccnn3C(c3ccc(F)c(Br)c3)C2C1=O` (configuration not stated), 35 nM; as for `O=S1(=O)CCCC2Nc3ccnn3C(c3ccc(F)c(Br)c3)C21` (configuration not stated), 910 nM.
On the same count and under the same terms, as for `OC1=C2C(=Nc3ccnn3C2c2cccc(OC(F)(F)F)c2)CCC1` (configuration not stated), the figure is 1700 nM.
For the compound `OC1=C2C(=Nc3ccnn3C2c2ccc(F)c(Cl)c2)CCC1` (configuration not stated), a half-maximal effect (EC50) was put at 256 nM.
Still for that read-out and setting: with `N#Cc1cccc(C2C3=C(O)CCCC3=Nc3ccnn32)c1` (configuration not stated) the figure was 2860 nM; with `OC1=C2C(=Nc3c(Br)cnn3C2c2ccc(F)c(Br)c2)CCC1` (configuration not stated), 394 nM.
Turning to `OC1=C2C(=Nc3ccnn3C2c2cccc(Br)c2)CCC1` (configuration not stated), the midpoint of the response, the EC50, lay at 550 nM.
Regarding `OC1=C2C(=Nc3ccnn3C2c2ccc(Cl)c(Cl)c2)CCC1` (configuration not stated), the EC50 was 130 nM.

Target in a further assay: not listed separately
Kind of assay: PEC50 for functional potassium channel opening activity in isolated bladder strips.
`OC1=C2C(=Nc3ccnn3C2c2ccc(F)c(Br)c2)CCC1` (configuration not stated) showed an EC50 of 339 nM.
The same measure, in the same setting: as for `CC1(C)CCC2Nc3ccnn3C(c3ccc(F)c(Br)c3)C2C1=O` (configuration not stated), the figure is 1000 nM.

As a reminder, the EC50 is the concentration needed to bring the measured effect to its halfway point. Read a high EC50 as lower potency in that assay.
